Data taken from paper PMC7332640 (Acta Pharmaceutica Sinica. B, 2019).

Tests used:
[1] = In vitro phosphorylation of compounds in human whole blood; assay type: in vitro ADME; settings: for Vmax (phosphorylation): 37 °C, 60 min, 1–100 μmol/L; for Km: read-out: Km (phosphorylation), 37 °C, 60 min, 1–100 μmol/L
Method in brief: (§1)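 Test compound was spiked directly into fresh whole blood at eight levels from 1 to 100 and incubated at 37 °C for 60 min. Reactions were quenched with ice-cold acetonitrile, vortexed and centrifuged. The supernatant was analysed by LC-MS/MS for phosphate formation. Km and Vmax were obtained by nonlinear fitting to the Michaelis–Menten equation.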

[2] = In vitro phosphorylation of compounds in rat whole blood; assay type: in vitro ADME; settings: for Vmax (phosphorylation): 37 °C, 60 min, 1–100 μmol/L; for Km: read-out: Km (phosphorylation), 37 °C, 60 min, 1–100 μmol/L
Method in brief: as §1

[3] = assay type: in vivo; settings: Sprague–Dawley rats, oral 3 mg/kg
Method in brief: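 Male Sprague–Dawley rats, three per group, were fasted 12 h, dosed orally at 3 mg/kg in 0.5% hydroxypropyl methylcellulose, and fed 4 h postdose. Heparinized orbital blood was taken from 0.08 to 48 h, including 6 h, and protein-precipitated with acetonitrile. Parent and phosphorylated drug were quantified by positive-ESI MRM LC-MS/MS on a C18 column with a formic acid water/methanol gradient.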

CLint (phosphorylation) [1] | CLint (phosphorylation) [2] | phosphorylation level at 6 h after dosing [3] | SMILES | Vmax (phosphorylation) [1] | Km [1] | Vmax (phosphorylation) [2] | Km [2]
0.295 µL/min | 1.545 µL/min | 95% | CCCCCCCCc1ccc(CC[C@@](C)(N)CO)cc1.Cl [Compound 21, (R)-2-Amino-2-methyl-4-(4-octylphenyl)butan-1-ol hydrochloride] | 3.36 ± 0.62 pmol/min | 11.4 ± 1.9 µM | 221 ± 36.8 pmol/min | 143 ± 25.4 µM
0.021 µL/min | 3.121 µL/min | 69% | CCCCCCCCc1ccc(CC[C@@H](N)CO)cc1.Cl [Compound 22, (R)-2-Amino-4-(4-octylphenyl)butan-1-ol hydrochloride] | 1.24 ± 0.31 pmol/min | 58.2 ± 10.6 µM | 28.4 ± 4.5 pmol/min | 9.1 ± 1.8 µM
0.012 µL/min | 0.505 µL/min | 94% | CCc1nc(-c2ccc(-c3ccc(CC[C@@](C)(N)CO)cc3)cc2)co1.Cl [Compound 23, (R)-2-Amino-4-(4′-(2-ethyloxazol-4-yl)-[1,1′-biphenyl]-4-yl)-2-methylbutan-1-ol hydrochloride] | 0.87 ± 0.09 pmol/min | 65.5 ± 8.3 µM | 65.2 ± 8.2 pmol/min | 129 ± 15.6 µM
0.006 µL/min | 0.015 µL/min | 89% | CCc1nc(-c2ccc(-c3ccc(CC[C@@H](N)CO)cc3)cc2)co1.Cl [Compound 24, (R)-2-Amino-4-(4′-(2-ethyloxazol-4-yl)-[1,1′-biphenyl]-4-yl)butan-1-ol hydrochloride] | 0.24 ± 0.05 pmol/min | 40.2 ± 7.3 µM | 1.9 ± 0.3 pmol/min | 128 ± 23.4 µM
0.013 µL/min | 0.930 µL/min | 80% | CCCCCCCCc1ccc(CCC(N)(CO)CO)cc1 [FTY720, fingolimod, reference compound] | 0.33 ± 0.05 pmol/min | 25.7 ± 4.2 µM | 63.4 ± 10.2 pmol/min | 68.2 ± 11.2 µM
